Source: PubChem BioAssay
Only some compounds are listed: those with a hit (about 3.7% of all), similar ones and a draw of the others.
F508del corr: correctors of CFTR F508del function in bronchial epithelial cells. activity (quench increase), % at 7.58 µM. 350,000 compounds, 0.36% hits. AID 720511. CFBE cells, YFP halide quenching; stimulated with forskolin plus potentiator P3; % fluorescence drop versus neutral controls;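 active = mean added fluorescence quench of at least 8% versus neutral control, with both replicates also reaching 8%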;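 also: cells transiently co-express mutant CFTR-F508del with the halide-sensitive YFP; corrector assay measuring rescue of mutant channel to the surface after 24 h compound exposure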
FGF22 binding: binders of recombinant human FGF22 by thermal shift. Q9HCT0. SYPRO orange fluorescence; percent of sucrose octasulfate shift, DMSO zero. activity (Tm shift, normalised), % at 9.99 µM. 340,000 compounds, 1.5% hits. AID 651658;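 active = mean Tm shift, scaled 0 neutral to 100 positive control, at about 1.3% or above, every replicate too, limit read from the data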
Target sequence (Q9HCT0 whole entry, looked up): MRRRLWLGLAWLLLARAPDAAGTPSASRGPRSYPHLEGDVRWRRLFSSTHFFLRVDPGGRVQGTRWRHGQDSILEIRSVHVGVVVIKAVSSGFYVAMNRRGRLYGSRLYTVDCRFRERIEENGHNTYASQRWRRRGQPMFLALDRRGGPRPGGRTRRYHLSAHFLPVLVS
E-selectin induc: induces E-selectin expression in human endothelial cells; 260,000 compounds, 0.37% hits; activation, % at 7.58 µM; HUVEC E-selectin immunofluorescence imaging; normalized: neutral wells 0, TNF-alpha wells 100;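 active = mean E-selectin-positive cell signal at least 10% of the positive control, reached in at least 60% of replicates, without over 20% cell loss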
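Test system: HUVEC | Signal: Immunofluorescence imaging | Read-out: Percent E-selectin-positive cells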
ERAP1 HTS inh: inhibitors of human ERAP1 aminopeptidase; Q9NZ08; recombinant ERAP1, Leu-AMC fluorescence, 60 min; inhibition, % at 10.7 µM; 340,000 compounds, 0.15% hits; AID 652197;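 active = mean replicate inhibition of at least 30%, or all replicates individually reaching that 30% level; inactive = mean below 30% and not every replicate reaching it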;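 also: 0% = neutral control wells and 100% = L-leucinethiol positive control wells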
DENV2 CPE rescue: inhibitors of DENV2 cytopathic effect; 350,000 compounds, 1.7% hits; CPE inhibition, % at 9.99 µM; DENV2-infected cells, cytopathic effect rescue, plate reader; in the data active = CPE inhibition above about 20%, passing the limit was not always enough; tested in BHK-21 cells;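 also: 0% = median of neutral control wells and 100% = median of positive control wells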
* hit, by the source's call; ? = inconclusive; / = no result given.

SMILES	F508del corr	FGF22 binding	E-selectin induc	ERAP1 HTS inh	DENV2 CPE rescue
CCCCc1c(-c2cccc(F)c2)ncn1CCc1ccccc1OC	4	0	0	1	14
CCN1[C@@H]2c3ccc(-c4cccc(F)c4)c(=O)n3C[C@H]1[C@H](CO)[C@H]2C(=O)NCC1CC1	-2	0	0	-2	-1
CCCC#Cc1ccc2c(c1)[C@@H]1[C@@H](CCN1S(=O)(=O)c1ccccc1C)[C@@H](CO)N2	4	/	1	-1	66*
OC(CSc1nc(-c2ccccc2)c(-c2ccccc2)o1)CC(O)c1ccccc1 (stereo not drawn)	0	1	/	1	30*
O=C(CC1CC1)N1CC(=O)N2[C@H](CO)[C@@H](c3ccc(C#Cc4ccccc4)cc3)[C@H]2C1	-1	/	0	0	5
CC(C)(CO)CN1CCC(n2nccc2NC(=O)C2CCCC2)CC1	1	0	/	-2	1
CN1C(=O)c2cc(NC(=O)C3CCCC3)ccc2OC[C@H]2O[C@H](CC(=O)NCCc3ccncc3)CC[C@@H]21	1	0	0	0	29*
COc1ccc(CN(C)C[C@H]2Oc3c(NS(=O)(=O)c4cccs4)cccc3C(=O)N([C@H](C)CO)C[C@H]2C)cc1	-2	1	0	2	11
CC(=O)c1ccc(Nc2nc(N3CCOCC3)nc(N3CCOCC3)n2)cc1	-2	0	/	-1	-9
O=C(c1cc(C2CC2)on1)N1CCN(C(c2ccccc2)c2ccccc2)CC1	-3	0	/	-4	40*
O=C(NC1=NCCS1)c1cc(-c2ccc(-c3ccccc3)cc2)nc2ccccc12	2	43*	0	-3	-2
Cc1ccc(CN(C)c2ccc(S(=O)(=O)N3CCCC3)cn2)cc1	1	0	/	3	25*
CSc1nnc(-c2cc[n+](C)cc2)n1CCO	/	0	2	102*	0
COc1ccc2c3c(n(C)c2c1)[C@@H](CO)N(CC1CC1)CC31CN(C(=O)CC2CC2)C1	1	0	0	-4	21*
O=C(C1CCCC1)N1CC(=O)N2[C@H](C1)[C@@H](c1ccc(C#CCc3ccccc3)cc1)[C@@H]2CO	-3	/	0	-2	-5
C[C@@H]1CN([C@@H](C)CO)C(=O)c2cc(NC(=O)NC3CCCCC3)ccc2O[C@@H](C)CCCCO[C@@H]1CN(C)C(=O)NC1CCCCC1	-2	0	0	1	-7
COCC1OC(OC(C)C(O)c2cnc3nc(N)[nH]c(=O)c3n2)C(O)C(OC)C1O (stereo not drawn)	-1	0	/	33*	-6
CC(C)(O)C#Cc1ccc(CN2CCN(Cc3ccsc3)C(CCO)C2)cc1 (stereo not drawn)	0	43*	/	-3	0
CCN(C(=O)COC(=O)c1ccccc1Cc1ccccc1)C1CCS(=O)(=O)C1 (stereo not drawn)	-1	0	0	0	1
C/C=C/c1ccc([C@H]2[C@@H](CO)N(C(=O)C3CCC3)[C@@H]2CNC(=O)NC(C)C)cc1	-5	/	1	-1	80*
C[C@@H]1CCCCO[C@@H](CN(C)C(=O)Nc2ccc(C(F)(F)F)cc2)[C@H](C)CN([C@H](C)CO)C(=O)c2cc(NS(=O)(=O)c3ccc(F)cc3)ccc2O1	-1	0	/	-3	69*
O=C(C[C@@H]1C[C@@H]2c3cc(NC(=O)c4ccc5c(c4)OCO5)ccc3O[C@@H]2[C@@H](CO)O1)NC1CCCC1	1	0	0	-2	34*
CCN(CC1COc2ccccc2O1)C(=S)Nc1ccc(F)cc1 (stereo not drawn)	-3	44*	/	0	-4
O=C1NC(CCc2ccccc2)C(=O)N1CCOc1cccc(Br)c1 (stereo not drawn)	-3	43*	/	-1	2
O=C(CNC(=O)c1ccccc1Br)N/N=C/c1cc(Br)ccc1O	4	44*	/	-1	3
SMILES	F508del corr	FGF22 binding	E-selectin induc	ERAP1 HTS inh	DENV2 CPE rescue
O=C(O)c1cccc(N2C(=O)c3cccc(Oc4ccc(Cl)cc4)c3C2=O)c1	-3	43*	/	1	-4
CCCCN(C)CCNS(=O)(=O)c1ccc2c(c1)n(C)c(=O)c(=O)n2C	-2	0	164*	-1	-2
CCCC#Cc1cnc2c(c1)C(=O)N([C@H](C)CO)C[C@@H](C)[C@H](CN(C)C(=O)CN1CCOCC1)O2	1	0	1	2	-8
O=C(Cc1ccc([N+](=O)[O-])cc1)Nc1cc(C(F)(F)F)cc(C(F)(F)F)c1	1	0	0	5	14
COCC#Cc1ccc2c(c1)O[C@H](CN(C)C(=O)NC(C)C)[C@H](C)CN([C@@H](C)CO)S2(=O)=O	-2	0	0	1	1
CN(C)/C=C1\C(=O)N(c2ccc(Cl)c(Cl)c2)CS1(=O)=O	1	43*	/	1	/
COC(=O)c1c(-c2ccc(SC)cc2)sc2ccccc12	2	0	0	1	74*
COc1ccc(NC(=O)N(C)C[C@@H]2OCCCC[C@H](C)Oc3ccc(NC(=O)Nc4ccc(C(F)(F)F)cc4)cc3C(=O)N([C@H](C)CO)C[C@@H]2C)cc1	-1	0	0	17	0
CCc1cccc(OCCn2ccnc2)c1	/	/	1	/	/
O=C(CCS(=O)(=O)c1ccccc1)Nc1ccc(-c2nc3ccccc3s2)cc1	-1	44*	/	-1	-7
Cc1ccc(S(=O)(=O)N(C)C[C@H]2Oc3ccc(NC(=O)c4ccncc4)cc3C(=O)N([C@@H](C)CO)C[C@@H]2C)cc1	0	0	1	-2	?
COc1ccc2c3c(n(C)c2c1)[C@@H](CO)N(C(=O)C1CC1)CC31CCN(Cc2cccc(F)c2)CC1	6	/	0	1	-25
O=C(C[C@H]1CC[C@@H](NS(=O)(=O)c2ccccc2)[C@@H](CO)O1)NCCN1CCCCC1	-1	0	-1	-1	-3
C[C@@H]1CN([C@H](C)CO)C(=O)Cc2cc(NC(=O)C3CC3)ccc2O[C@H]1CN(C)C(=O)Nc1ccccc1	1	0	-14	0	105*
CCCc1cc(C(=O)OC)c(NC(=O)CCC(=O)O)s1	0	43*	0	-2	5
C/C(CC(=O)Nc1ccc2c(c1)OCCO2)=N\NC(=O)COc1ccc(C)cc1	0	41	/	-2	-3
CCOC(=O)N1C=CC=C[C@@H]2[C@@H](N3C(=O)c4ccccc4C3=O)C(=O)N21	/	0	-1	1	63*
